# Measurements pooled from the literature.
# Protocols differ between the studies behind these lines.
SMILES,test,test system,setting,measurement,value
CN[C@H](CC(C)C)C(=O)N[C@H]1C(=O)N[C@@H](CC(N)=O)C(=O)N[C@H]2C(=O)NC3C(=O)N[C@H](C(=O)N[C@H](C(=O)NCCC[N+](C)(C)C)c4cc(O)cc(O)c4-c4cc3ccc4O)[C@H](O)c3ccc(c(Cl)c3)Oc3cc2cc(c3OC2OC(CO)C(O)[C@H](O)[C@@H]2O[C@H]2CC(C)(NCc3ccc(-c4ccc(Cl)cc4)cc3)[C@H](O)[C@H](C)O2)Oc2ccc(cc2Cl)[C@H]1O (some centres unmarked),,"mouse, plasma","intravenous, 50 mg/kg",half-life,6.2 h
Nc1nc(-c2ccccc2)nc2[nH]nc(Nc3ccc(C(F)(F)F)cc3)c12,,"mouse, plasma","oral, 100 mg/kg, 6 h",concentration,802 ng/mL
O=C(NCCCCCn1ccc2ccc(F)cc21)Oc1cccnc1,HPLC,,,chromatographic logP,2.6
NCC(=O)Nc1ccc(-n2nc(C(F)(F)F)cc2-c2ccc3c(ccc4ccccc43)c2)cc1,,"mouse, plasma","oral, 80 mg/kg, single dose",half-life,22 h
Cc1ccccc1C(=O)NN=Cc1ccc(O)c(Br)c1,,"mouse, plasma","intravenous, 1.6 mg/kg",half-life,1.24 h
C[C@]12CC[C@H](n3ccnc3)CC1=CC[C@@H]1[C@@H]2CC[C@]2(C)C(n3cnc4ccccc43)=CC[C@@H]12.Cl.Cl,,"male CD-1 mouse, plasma","intravenous, 1 mg/kg",half-life,17.5 h
O=C(NCCCCCn1ccc2ccc(F)cc21)Oc1ccc(F)cc1,HPLC,,,chromatographic logP,4.2
C[C@]12CC[C@H](O)CC1=CC[C@@H]1[C@@H]2CC[C@]2(C)C(n3cnc4ccccc43)=CC[C@@H]12.Cl,,"mouse, plasma","intravenous, 1 mg/kg",half-life,1.02 h
N=c1c2c(-c3ccccc3)c(-c3ccccc3)n(Cc3ccccc3)c2ncn1[C@H]1CC[C@H](O)CC1,,"female minipig, plasma","oral, 2.5 mg/kg, single dose",half-life,98.4 h
O=C(OC(C(F)(F)F)C(F)(F)F)N1CCN(Cc2ccc(C(F)(F)F)cc2N2CCCC2)CC1,HPLC,,,chromatographic logP,7.4
Cc1cc(C)nc(Nc2ncc(C(=O)NCCc3c(C)[nH]c4ccccc34)cn2)c1,metabolic stability,"dog, liver microsomes",1 µM,microsomal CLint,72 µL/min/mg
CCN(CC)CCCC[C@H](NC(=O)[C@H](CC(C)C)NC(=O)[C@H](C)NC(=O)[C@H](Cc1ccccc1)NC(=O)c1ccc(C(C)(C)C)cc1)C(=O)N[C@@H](CO)C(=O)OC,,"male Swiss mouse, blood","intravenous, 3 mg/kg",half-life,0.09 h
NC(=O)c1cccc(-c2cccc(OC(=O)NC3CCCCC3)c2)c1,HPLC,,,chromatographic logP,2
C=C[C@H]1C[N@@]2CC[C@H]1C[C@@H]2[C@@H](O)c1ccnc2ccccc12,,water,,logP,2.82
N[C@@H](Cc1ccccc1)C(=O)N1C/C(=C\c2ccc(Cl)c(Cl)c2)C(=O)/C(=C/c2ccc(Cl)c(Cl)c2)C1,,"mouse, plasma","oral, 20 mg/kg",half-life,2.6 h
O=C(O)c1ccc(OC(=O)N2CCC(CCn3ccc4ccc(F)cc43)CC2)cc1,HPLC,,,chromatographic logP,3.6
CC[C@H]1CN2CC[C@H]1C[C@@H]2[C@@H](O)c1ccnc2ccc(OC)cc12,,water,,logP,3.43
